A short description of series [1]: Acute toxicity in po dosed mouse. Format: organism-based. Conditions: in vivo. In outline: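 Mouse acute oral toxicity (20.1 ± 1.9 g) by up-and-down procedure per OECD guideline 425. Compound dissolved in NMP, diluted with PEG400 and H2O (NMP/PEG400/H2O 1:8:1 v/v), given orally. Starting dose 50 mg/kg or 100 mg/kg depending on compound, slope factor sigma 0.12. Dosing stopped per AOT425StatPgm stopping rules.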

The next series relates to MCF7. Kind of series: Cytotoxicity against human MCF7 cells after 72 hrs by MTT assay. Conditions: MCF7, 72 h. It is filed as functional, cell-based. Summed up: (§1)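 Cells (1500–4000/well) were plated for 24 h, then exposed to serial concentrations for 72 h at 1% DMSO final. MTT was added for 4 h, formazan dissolved in DMSO, and OD read at 490 nm. IC50 (μM) came from three experiments run in triplicate.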

A further series has as its system A549. Kind of series: Cytotoxicity against human A549 cells after 72 hrs by MTT assay. Format: functional, cell-based. Conditions: A549, 72 h. Summed up: as §1
(Tetrazolium dyes change colour on reduction, which living cells bring about.)

Series [2] has as its system HCT-116. Kind of series: Cytotoxicity against human HCT116 cells after 72 hrs by MTT assay. Format: functional, cell-based. Conditions: HCT-116, 72 h. In outline: as §1
Another series relates to U-87 MG. In words: Cytotoxicity against human U87MG cells after 72 hrs by MTT assay. It is filed as functional, cell-based, U-87MG ATCC. In outline: as §1
The test system of series [3] is CCRF S-180. In words: Antitumor activity against mouse S180 cells xenografted in mouse assessed as inhibition of tumor growth at 10 mg/kg, po […] for 8 days relative to control. Format: functional. The note with it: CCRF S-180, po, 192 h, read-out: GI. In outline:
(§2)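 Mice (20.3 ± 1.6 g) were given 3×10^6 S180 cells subcutaneously in the flank and randomized the next day into groups of 8. Dosing was oral, once daily for 8 days, in NMP/PEG400/H₂O (1:6:3), with a solvent-only group as control. Body weight was recorded daily. On day 9, tumors were excised and weighed, and tumor-weight inhibitory ratio was calculated.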

The target in series [4] is T1, Phosphatidylinositol 4,5-bisphosphate 3-kinase catalytic subunit delta isoform (Homo sapiens, UniProt O00329).
T1 sequence (O00329 whole entry): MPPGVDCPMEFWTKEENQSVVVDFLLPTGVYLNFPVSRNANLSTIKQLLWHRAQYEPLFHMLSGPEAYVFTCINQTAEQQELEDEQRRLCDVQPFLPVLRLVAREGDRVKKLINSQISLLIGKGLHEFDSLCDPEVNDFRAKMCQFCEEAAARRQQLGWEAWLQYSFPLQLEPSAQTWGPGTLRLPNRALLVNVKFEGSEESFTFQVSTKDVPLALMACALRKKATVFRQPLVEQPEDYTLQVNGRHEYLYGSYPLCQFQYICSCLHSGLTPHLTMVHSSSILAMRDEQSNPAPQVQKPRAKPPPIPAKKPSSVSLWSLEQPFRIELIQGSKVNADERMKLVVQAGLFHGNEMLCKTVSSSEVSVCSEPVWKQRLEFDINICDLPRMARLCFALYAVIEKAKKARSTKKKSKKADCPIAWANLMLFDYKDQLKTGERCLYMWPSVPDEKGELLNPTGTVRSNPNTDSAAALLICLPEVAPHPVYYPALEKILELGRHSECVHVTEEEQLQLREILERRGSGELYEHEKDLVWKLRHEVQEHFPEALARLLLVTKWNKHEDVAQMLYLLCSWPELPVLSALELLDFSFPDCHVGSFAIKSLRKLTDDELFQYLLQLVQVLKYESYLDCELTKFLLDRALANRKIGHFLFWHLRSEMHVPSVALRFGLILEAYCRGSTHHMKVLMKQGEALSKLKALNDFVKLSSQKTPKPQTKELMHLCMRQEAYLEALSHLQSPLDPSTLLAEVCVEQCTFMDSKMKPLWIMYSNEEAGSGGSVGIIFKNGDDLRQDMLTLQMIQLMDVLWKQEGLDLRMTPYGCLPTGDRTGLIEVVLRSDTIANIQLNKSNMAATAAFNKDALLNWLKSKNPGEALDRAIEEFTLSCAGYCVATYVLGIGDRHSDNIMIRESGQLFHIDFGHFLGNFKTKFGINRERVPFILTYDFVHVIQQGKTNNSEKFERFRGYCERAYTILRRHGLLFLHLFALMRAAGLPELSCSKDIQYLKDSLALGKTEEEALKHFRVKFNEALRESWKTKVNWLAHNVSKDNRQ
In words: Inhibition of PI3Kdelta (unknown origin) assessed as reduction of ATP level after 40 mins by luciferase based luminescence assay. Summed up:
(§3)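 Each enzyme was tested separately: PI3Kα (p110α/p85α), β (p110β/p85α), γ (p110γ/PIK3R5), δ (p110δ/p85α) or mTOR, with L-α-phosphatidylinositol substrate. […] was measured by luciferase luminescence. Inhibition was normalized to no-compound and no-enzyme controls, and IC50 obtained from dose-response fits.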

Series [5] can be described thus: Ratio of compound LD50 to compound B LD50 for po dosed mouse. It is filed as ADME, organism-based. The note with it: in vivo.
The subject of series [6] is CCRF S-180. In words: Antitumor activity against mouse S180 cells xenografted in mouse assessed as inhibition of tumor growth at 30 mg/kg, po […] for 8 days relative to control. It is filed as functional. Conditions: CCRF S-180, po, 192 h, read-out: GI. Summed up:
as §2

Series [7] deals with Serine/threonine-protein kinase mTOR (Homo sapiens, UniProt P42345). Kind of series: Inhibition of mTOR (unknown origin) assessed as reduction of ATP level after 40 mins by luciferase based luminescence assay. Summed up:
as §3

In series [8] the target is T2, Phosphatidylinositol 4,5-bisphosphate 3-kinase catalytic subunit alpha isoform (Homo sapiens, UniProt P42336). In words: Ratio of BEZ235 IC50 to compound IC50 for PI3Kalpha (unknown origin) assessed as reduction of ATP level after 40 mins by luciferase based luminescence assay.
T2 sequence (P42336 whole entry, canonical isoform): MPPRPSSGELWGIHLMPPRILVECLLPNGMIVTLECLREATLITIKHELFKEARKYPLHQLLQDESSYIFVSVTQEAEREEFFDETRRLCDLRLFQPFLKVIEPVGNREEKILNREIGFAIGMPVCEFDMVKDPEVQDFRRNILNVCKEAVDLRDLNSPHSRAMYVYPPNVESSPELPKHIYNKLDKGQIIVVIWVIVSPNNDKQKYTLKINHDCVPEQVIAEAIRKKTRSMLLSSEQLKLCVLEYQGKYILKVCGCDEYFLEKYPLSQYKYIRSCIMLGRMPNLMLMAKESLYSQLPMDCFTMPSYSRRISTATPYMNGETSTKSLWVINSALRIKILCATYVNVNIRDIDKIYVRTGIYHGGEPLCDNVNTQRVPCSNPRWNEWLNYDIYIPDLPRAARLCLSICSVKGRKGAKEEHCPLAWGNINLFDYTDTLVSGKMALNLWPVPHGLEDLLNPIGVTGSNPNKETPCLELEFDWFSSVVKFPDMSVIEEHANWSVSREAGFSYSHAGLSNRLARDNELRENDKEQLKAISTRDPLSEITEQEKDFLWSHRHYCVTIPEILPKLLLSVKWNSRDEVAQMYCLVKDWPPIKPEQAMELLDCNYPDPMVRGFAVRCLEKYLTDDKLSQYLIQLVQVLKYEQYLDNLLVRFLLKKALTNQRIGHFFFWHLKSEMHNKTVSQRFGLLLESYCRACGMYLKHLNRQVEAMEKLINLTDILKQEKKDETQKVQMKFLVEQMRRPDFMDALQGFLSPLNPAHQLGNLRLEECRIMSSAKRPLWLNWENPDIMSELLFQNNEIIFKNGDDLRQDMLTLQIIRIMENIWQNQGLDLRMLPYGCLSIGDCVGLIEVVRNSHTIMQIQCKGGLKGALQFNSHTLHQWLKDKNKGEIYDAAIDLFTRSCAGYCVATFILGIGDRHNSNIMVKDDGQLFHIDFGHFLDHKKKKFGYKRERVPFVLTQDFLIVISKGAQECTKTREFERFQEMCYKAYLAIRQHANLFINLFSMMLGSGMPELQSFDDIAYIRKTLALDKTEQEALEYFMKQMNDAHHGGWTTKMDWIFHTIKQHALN
The subject of a further series is Mus musculus. In words: Toxicity in mouse S180 cells xenografted in mouse assessed as change in body weight at 5 to 30 mg/kg, po qd for 8 days. Format: organism-based, CCRF S-180. The note with it: in vivo, 192 h. Summed up: as §2
For series [9], the system named is CCRF S-180. In words: Antitumor activity against mouse S180 cells xenografted in mouse assessed as inhibition of tumor growth at 5 mg/kg, po […] for 8 days relative to control. It is filed as functional. Conditions: CCRF S-180, po, 192 h, read-out: GI. Summed up: as §2
Series [10] has as its target T2, Phosphatidylinositol 4,5-bisphosphate 3-kinase catalytic subunit alpha isoform. Kind of series: Inhibition of PI3Kalpha (unknown origin) assessed as reduction of ATP level after 40 mins by luciferase based luminescence assay.
In series [11] the test system is HCT-116. In words: Ratio of BEZ235 IC50 to compound IC50 for human HCT116 cells. It is filed as functional.

This note sets out measurements from ChEMBL document CHEMBL3600364, “Modification of N-(6-(2-methoxy-3-(4-fluorophenylsulfonamido)pyridin-5-yl)-[1,2,4]triazolo[1,5-a]pyridin-2-yl)acetamide as PI3Ks inhibitor by replacement of the acetamide group with alkylurea” (Bioorg Med Chem, 2015).

The molecule `COc1ncc(-c2ccc3nc(NC(C)=O)nn3c2)cc1NS(=O)(=O)c1ccc(F)cc1` registered an LD50 in series [1] of 28 mg/kg.
`COc1ncc(-c2ccc3nc(NC(=O)NCC(=O)N4CCCCC4)nn3c2)cc1NS(=O)(=O)c1ccc(F)cc1`: the IC50 was found to be 570 nM in the series with MCF7, 2060 nM with A549, 130 nM in the series on HCT-116 [2] and 740 nM with U-87 MG.
The matching figures for `COc1ncc(-c2ccc3nc(NC(=O)NCCN(C)C)nn3c2)cc1NS(=O)(=O)c1ccc(F)cc1`: 560 nM, 800 nM, 220 nM and 980 nM.
The matching figures for `COc1ncc(-c2ccc3nc(NC(=O)NCC(=O)N4CCCC4)nn3c2)cc1NS(=O)(=O)c1ccc(F)cc1`: 2130 nM, 2190 nM, 140 nM and 1000 nM.
The matching figures for `COc1ncc(-c2ccc3nc(NC(=O)N(C)C)nn3c2)cc1NS(=O)(=O)c1ccc(F)cc1`: 1560 nM, 1190 nM, 760 nM and 1780 nM.
Turning to `CNC(=O)Nc1nc2ccc(-c3cnc(OC)c(NS(=O)(=O)c4ccc(F)cc4)c3)cn2n1`, the IC50 came out at 250 nM in the series with MCF7, 230 nM in the series on A549, 180 nM in the series with HCT-116 [2] and 640 nM in the series with U-87 MG.
Taken in the same sequence, the figures for `CCN(CC)CCNC(=O)Nc1nc2ccc(-c3cnc(OC)c(NS(=O)(=O)c4ccc(F)cc4F)c3)cn2n1` were 740 nM, 980 nM, 140 nM and 1060 nM.
Taken in the same sequence, the figures for `COc1ncc(-c2ccc3nc(NC(=O)NCC(=O)N4CCOCC4)nn3c2)cc1NS(=O)(=O)c1ccc(F)cc1` were 630 nM, 2570 nM, 490 nM and 3260 nM.
The matching figures for `CCN(CC)CCNC(=O)Nc1nc2ccc(-c3cnc(OC)c(NS(=O)(=O)c4ccc(C)cc4)c3)cn2n1`: 410 nM, 730 nM, 170 nM and 670 nM.
`COc1ncc(-c2ccc3nc(NC(=O)NCCN4CCCCC4)nn3c2)cc1NS(=O)(=O)c1ccc(F)cc1`: the IC50 with MCF7 was determined as 200 nM; in the series with A549, 610 nM; in the series with HCT-116 [2] it was 150 nM; with U-87 MG, 1080 nM.
Taken in the same sequence, the figures for `COc1ncc(-c2ccc3nc(NC(=O)N4CCCC4)nn3c2)cc1NS(=O)(=O)c1ccc(F)cc1` were 1660 nM, 3570 nM, 1290 nM and 1690 nM.
For `CCN(CC)CCNC(=O)Nc1nc2ccc(-c3cnc(OC)c(NS(=O)(=O)c4ccc(F)cc4)c3)cn2n1`, the inhibition in vivo at 10 mg/kg in the series with CCRF S-180 [3] was found to be 49%. For the same molecule, the 50% inhibitory concentration (IC50) is 370 nM in the series on MCF7; 760 nM in the series with A549; 12 nM in series [4]; 123 nM in [7]; 180 nM in the series on HCT-116 [2]; 720 nM in the series on U-87 MG. Also, in series [10], the IC50 was 14 nM. In series [1], this molecule displayed a 50% lethal dose (LD50) of 513 mg/kg. Also, in series [5], the selectivity ratio turned out to be 18. In the series on CCRF S-180 [6], the inhibition in vivo at 30 mg/kg was determined as 53.6%. Moreover, the Ratio IC50 in series [8] came out at 3. Besides, the Activity result in the series with Mus musculus is recorded as “Non-toxic”. For the same molecule, in the series with CCRF S-180 [9], the inhibition in vivo at 5 mg/kg came out at 37.3%.
Regarding `COc1ncc(-c2ccc3nc(NC(=O)NCCN4CCN(C)CC4)nn3c2)cc1NS(=O)(=O)c1ccc(F)cc1`, the IC50 with MCF7 was 500 nM; in the series with A549, 1050 nM; with HCT-116 [2], 260 nM; in the series on U-87 MG, 760 nM.
Taken in the same sequence, the figures for `CCN(CC)CCNC(=O)Nc1nc2ccc(-c3cnc(OC)c(NS(=O)(=O)c4ccc(Cl)cc4)c3)cn2n1` were 680 nM, 680 nM, 120 nM and 760 nM.
The matching figures for `COc1ncc(-c2ccc3nc(NC(=O)NCCN4CCCC4)nn3c2)cc1NS(=O)(=O)c1ccc(F)cc1`: 380 nM, 960 nM, 230 nM and 1120 nM.
The matching figures for `COc1ncc(-c2ccc3nc(NC(=O)NCCN4CCOCC4)nn3c2)cc1NS(=O)(=O)c1ccc(F)cc1`: 210 nM, 420 nM, 130 nM and 560 nM.
For the molecule `CCCNC(=O)Nc1nc2ccc(-c3cnc(OC)c(NS(=O)(=O)c4ccc(F)cc4)c3)cn2n1`, the IC50 amounted to 360 nM in the series on MCF7, 220 nM in the series with A549, 150 nM in the series with HCT-116 [2] and 420 nM with U-87 MG. In addition, in series [1], the LD50 was determined as 156 mg/kg. Besides, the selectivity ratio in series [5] came out at 5.
Take `COc1ncc(-c2ccc3nc(NC(=O)NC4CC4)nn3c2)cc1NS(=O)(=O)c1ccc(F)cc1`: the IC50 in the series with MCF7 came out at 300 nM; in the series with A549, 210 nM; in series [4], 16 nM; in series [7] it was 275 nM; in the series with HCT-116 [2] it was 90 nM; in the series with U-87 MG it was 540 nM. Besides, the IC50 in series [10] turned out to be 7 nM. The molecule also came in with an LD50 in series [1] of 118 mg/kg. In addition, the selectivity ratio in series [5] came out at 4. For the same molecule, the “Ratio IC50” value in the series with HCT-116 [11] was 3; in series [8], 8.
For `Cn1c(=O)n(-c2ccc(C(C)(C)C#N)cc2)c2c3cc(-c4cnc5ccccc5c4)ccc3ncc21` [DACTOLISIB], the IC50 with MCF7 came out at 260 nM; in the series on A549, 280 nM; in the series with HCT-116 [2], 290 nM; with U-87 MG, 770 nM.

As usually defined, the LD50 is the dose at which mortality reaches 50%. Higher therefore signals lower toxicity. A word on the IC50: it is the concentration needed to halve the response being measured.
